Test [1] is filed under the species Mus musculus. The experiment in a line: Lymphocyte Proliferation Stimulatory effect was tested on mouse spleen cells and evaluated for at 6 h [3H]TdR (tritium-thymidine) pulse and uptake into cells at 100 ng/mL. Type of test: functional. The gist of the method:
(§1)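 BALB/c spleen cells (2 × 10^5 cells/well, no stimulator cells) were cultured in 10% FCS RPMI 1640 with compound at 37 °C in 5% CO2 for 2–3 days. A 6 h [3H]TdR pulse followed, and uptake was counted by liquid scintillation. Run in triplicate.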

The subject of test [2] is B16. The experiment in a line: Tumor Growth Inhibitory effect (TGIR) on mice subcutaneously inoculated with B16 cells (compound alone (single)). It counts as functional, Mus musculus. More on the design: concentration or dose not given beside the values. The gist of the method:
(§2)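 Groups of six female BDF1 mice received B16 melanoma (1 × 10^6 cells/mouse) s.c. on day 0. AGL analogues were given i.v. at 100 μg/kg on days 1, 5 and 9, and MMC at 5 mg/kg i.p. on day 1; controls were untreated. Tumor volume (length × width × height/2, by callipers) was read on days 8, 12, 16 and 20. TGIR = [1 − mean test volume/mean control volume] × 100, and the maximum value is reported.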

Test [3] is filed under the species Mus musculus. The experiment in a line: Lymphocyte Proliferation Stimulatory effect was tested on mouse spleen cells and evaluated for at 6 h [3H]TdR (tritium-thymidine) pulse and uptake into cells at 10 ng/mL. Type of test: functional. The gist of the method:
as §1

In test [4] the test system is B16. The experiment in a line: Tumor Growth Inhibitory effect (TGIR) on mice subcutaneously inoculated with B16 cells (chemotherapeutic agent, mitomycin C (MMC)). Type of test: functional, Mus musculus. More on the design: concentration or dose not given beside the values. The gist of the method: as §2
For test [5], the system named is B16. The experiment in a line: Tumor Growth Inhibitory effect (TGIR) on mice subcutaneously inoculated with B16 cells (compound plus MMC). It counts as functional, Mus musculus. More on the design: concentration or dose not given beside the values. In a few lines: as §2
Test [6] is filed under the species Mus musculus. The experiment in a line: Lymphocyte Proliferation Stimulatory effect was tested on mouse spleen cells and evaluated for at 6 h [3H]TdR (tritium-thymidine) pulse and uptake into cells at 1 ng/mL. It counts as functional. The gist of the method: as §1

Regarding `CCCCCCCCCCCCCCCCCCCCCC[C@@H](O)C(=O)N[C@@H](CO[C@H]1O[C@@H](CO)[C@H](O)[C@H](O)[C@@H]1O)[C@H](O)CCCCCCCCCCCCCCC`, the Control in the test listed under Mus musculus [1] amounted to 872%; in the test with B16 [2], 81.3%; in the test listed under Mus musculus [3], 898%; in the test with B16 [5], 98.5%; in the test filed under Mus musculus [6], 397%. In addition, the “Tumor growth inhibition ratio (max TGIR)” value in the test on B16 [4] was 70.7%.
Consider `CCCCCCCCCCCCCCCCCCCCCCCC[C@@H](O)C(=O)N[C@@H](CO[C@H]1O[C@@H](CO)[C@H](O)[C@H](O)[C@@H]1O)[C@H](O)[C@H](O)CCCCCCCCCCCCCCCC`, for which the Control is listed as 481% in the test filed under Mus musculus [1]; 92.8% in the test with B16 [2]; 482% in the test listed under Mus musculus [3]; 94.3% with B16 [5]; 153% in the test filed under Mus musculus [6]. Further, the “Tumor growth inhibition ratio (max TGIR)” value in the test on B16 [4] came out at 87.3%.
With `CCCCCCCCCCCCCCCCCCCC(=O)N[C@@H](CO[C@H]1O[C@@H](CO)[C@H](O)[C@H](O)[C@@H]1O)[C@H](O)CCCCCCCCCCCCCCC`, the Control in the test filed under Mus musculus [1] came to 1009%; in the test with B16 [2] it was 53.1%; in the test filed under Mus musculus [3], 791%; with B16 [5] it was 90.4%; in the test filed under Mus musculus [6], 177%. The “Tumor growth inhibition ratio (max TGIR)” value in the test on B16 [4] is recorded as 39.4%.
In the case of `CCCCCCCCCCCCCCCCCCCCCCCC(=O)N[C@@H](CO[C@H]1O[C@@H](CO)[C@H](O)[C@H](O)[C@@H]1O)[C@H](O)CCCCCCCCCCCCCCC`, the Control was found to be 1494% in the test listed under Mus musculus [1]; 68.9% in the test on B16 [2]; 1432% in the test filed under Mus musculus [3]; 99.1% with B16 [5]; 1115% in the test filed under Mus musculus [6]. Further, the “Tumor growth inhibition ratio (max TGIR)” value with B16 [4] is listed as 64%.
Take `CCCCCCCCCCCCCCC[C@@H](O)[C@H](CO[C@H]1O[C@@H](CO)[C@H](O)[C@H](O)[C@@H]1O)NC(=O)CCCCCCCCCCCCC`: the Control was 1664% in the test filed under Mus musculus [1]; 54.2% in the test with B16 [2]; 1010% in the test listed under Mus musculus [3]; 84.4% with B16 [5]; 249% in the test filed under Mus musculus [6]. Also, the “Tumor growth inhibition ratio (max TGIR)” value in the test with B16 [4] came to 64.1%.
Regarding `CCCCCCCCCCCCCCCCCCCCCCCC(=O)N[C@H](CCCCCCCCCCCCCCCC)CO[C@H]1O[C@@H](CO)[C@H](O)[C@H](O)[C@@H]1O`, the Control is 147% in the test filed under Mus musculus [1]; 40.7% in the test with B16 [2]; 100% in the test listed under Mus musculus [3]; 91.4% with B16 [5]; 90% in the test filed under Mus musculus [6]. Moreover, the “Tumor growth inhibition ratio (max TGIR)” value in the test with B16 [4] is on record as 80%.
Turning to `CCCCCCCCCCCCCCCCCCCCCC[C@@H](O)C(=O)N[C@@H](CO[C@H]1O[C@@H](CO)[C@H](O)[C@H](O)[C@@H]1O)[C@H](O)[C@H](O)CCCCCCCCCCCCCC`, the Control is on record as 1552% in the test filed under Mus musculus [1]; 57.9% with B16 [2]; 1405% in the test filed under Mus musculus [3]; 91.9% in the test on B16 [5]; 1060% in the test filed under Mus musculus [6]. Further, the “Tumor growth inhibition ratio (max TGIR)” value in the test with B16 [4] was determined as 64%.
In the case of `CCCCCCCCCCCCCCCCCCCCCCCC(=O)N[C@@H](CO[C@H]1O[C@@H](CO)[C@H](O)[C@H](O)[C@@H]1O)[C@H](O)[C@H](O)CCCCCCCCCCCCCC`, the Control in the test listed under Mus musculus [1] is on record as 790%; in the test on B16 [2] it was 65%; in the test filed under Mus musculus [3] it was 642%; with B16 [5], 90.8%; in the test listed under Mus musculus [6], 198%. Also, the “Tumor growth inhibition ratio (max TGIR)” value in the test on B16 [4] is recorded as 64.8%.
With `CCCCCCCCCCCCCCCCCC(=O)N[C@@H](CO[C@H]1O[C@@H](CO)[C@H](O)[C@H](O)[C@@H]1O)[C@H](O)CCCCCCCCCCCCCCC`, the Control was 645% in the test filed under Mus musculus [1]; 78.1% with B16 [2]; 383% in the test filed under Mus musculus [3]; 80.3% in the test with B16 [5]; 155% in the test listed under Mus musculus [6]. In addition, the “Tumor growth inhibition ratio (max TGIR)” value with B16 [4] worked out at 64.1%.
